# Source: ChEMBL document CHEMBL2163256, “6-(methylamino)hexane-1,2,3,4,5-pentanol 4-(((1S,2S)-1-hydroxy-2,3-dihydro-1H,1'H-[2,2-biinden]-2-yl)methyl)benzoate (PH46A): a novel small molecule with efficacy in murine models of colitis” (J Med Chem, 2012)
# Activity calls are given as the source filed them. The calls are words filed in the database; no cut-off is given here.
# Assays:
# Mus musculus [1] = test: Toxicity in DSS-induced colitis BALB/c mouse model assessed as overt reactions at 30 mg/kg, po qd for 7 days relative to vehicle-treated control; format: organism-based; set-up: dose 30 mg/kg, route oral; conditions: in vivo, 168 h
# Mus musculus [2] = test: Antiinflammatory activity against DSS-induced colitis BALB/c mouse model assessed as decrease in disease activity index at 30 mg/kg, po qd for 7 days measured on day 6 relative to vehicle-treated control; format: functional, organism-based; set-up: dose 30 mg/kg
# Outline: (§1)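 Female SPF BALB/c mice, 6−8 weeks old; colitis induced by 5% DSS in tap drinking water (renewed every second day) for 7 days. Daily oral dosing for 7 days as suspension/solution in 0.5% carboxymethyl cellulose/2% Tween 80. Daily body weight; DAI per mouse each day from weight loss, occult blood and stool consistency; colon length at autopsy. Mean ± SEM, n = 6−7.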
# Mus musculus [3] = test: Antiinflammatory activity against DSS-induced colitis BALB/c mouse model assessed as increase in colon lenght at 30 mg/kg, po qd for 7 days relative to vehicle-treated control; format: functional, organism-based; set-up: dose 30 mg/kg; outline: as §1
# Mus musculus [4] = test: Antiinflammatory activity against DSS-induced colitis BALB/c mouse model assessed as decrease in disease activity index at 30 mg/kg, po qd for 7 days relative to vehicle-treated control; format: functional, organism-based; set-up: dose 30 mg/kg; outline: as §1
structure (smiles),measurement,setting,value
O=C(O)c1ccc(C[C@@]2(C3=Cc4ccccc4C3)Cc3ccccc3[C@H]2O)cc1,Activity,Mus musculus [1],Non-toxic
O=C(O)c1ccc(C[C@]2(C3=Cc4ccccc4C3)Cc3ccccc3[C@@H]2O)cc1,Activity,Mus musculus [1],Non-toxic
same,Activity,Mus musculus [2],inactive
same,Activity,Mus musculus [3],Active
same,Activity,Mus musculus [4],Active
O=C(O)c1ccc(C[C@@]2(C3=Cc4ccccc4C3)Cc3ccccc3[C@@H]2O)cc1,Activity,Mus musculus [1],Non-toxic
same,Activity,Mus musculus [3],Active
same,Activity,Mus musculus [4],inactive
